{"source": "ChEMBL document CHEMBL1123260", "about": "(J Med Chem, 1986)", "key": {"[1]": {"test_system": "Canis familiaris", "test": "Positive inotropic effects in anesthetized dogs", "assay_type": "functional", "details": "Canis lupus familiaris", "procedure,_shortened": "(§1)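 Anesthetized dogs: 30 min control recording before dosing. Drug dissolved in 0.9% saline or dilute HCl or NaOH (0.1 or 1.0 N), then made to volume with saline. Given iv (0.1 mL/kg over 1 min), cumulative doses at half-log intervals, 10–30 min between doses to reach steady state. One compound per animal. Inotropy taken as change in LV dP/dtmax from preceding baseline. Values are mean ± SEM or the mean of two experiments.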"}, "[2]": {"test_system": "Canis familiaris", "test": "(§2) Percent change in total peripheral resistance (TPR) before beta-blockade in anesthetized dogs at 0.01 mg/kg", "assay_type": "functional, Canis lupus familiaris", "procedure,_shortened": "as §1"}, "[3]": {"test_system": "Canis familiaris", "test": "(§3) Percent change in total peripheral resistance (TPR) before beta-blockade in anesthetized dogs at 0.03 mg/kg", "assay_type": "functional, Canis lupus familiaris", "procedure,_shortened": "as §1"}, "[4]": {"test_system": "Canis familiaris", "test": "Percent change in total peripheral resistance (TPR) before beta-blockade in anesthetized dogs at 0.11 mg/kg", "assay_type": "functional, Canis lupus familiaris", "procedure,_shortened": "as §1"}, "[5]": {"test_system": "Canis familiaris", "test": "as §2", "assay_type": "functional, Canis lupus familiaris", "procedure,_shortened": "as §1", "remark": "listed apart in the source"}, "[6]": {"test_system": "Canis familiaris", "test": "as §3", "assay_type": "functional, Canis lupus familiaris", "procedure,_shortened": "as §1", "remark": "listed apart in the source"}, "[7]": {"test_system": "Canis familiaris", "test": "Percent change in total peripheral resistance (TPR) before beta-blockade in anaesthetized dogs at 0.11 mg/kg", "assay_type": "functional, Canis lupus familiaris", "procedure,_shortened": "as §1"}, "[8]": {"test_system": "Canis familiaris", "test": "(§4) Percent change in heart rate (HR) before beta-blockade in anesthetized dogs at 0.01 mg/kg", "assay_type": "functional, Canis lupus familiaris", "procedure,_shortened": "as §1"}, "[9]": {"test_system": "Canis familiaris", "test": "(§5) Percent change in heart rate (HR) before beta-blockade in anesthetized dogs at 0.03 mg/kg", "assay_type": "functional, Canis lupus familiaris", "procedure,_shortened": "as §1"}, "[10]": {"test_system": "Canis familiaris", "test": "(§6) Percent change in heart rate (HR) before beta-blockade in anesthetized dogs at 0.11 mg/kg", "assay_type": "functional, Canis lupus familiaris", "procedure,_shortened": "as §1"}, "[11]": {"test_system": "Canis familiaris", "test": "Percent change in forelimb vascular resistance (FVR)in anesthetized dogs after beta-blockade at 0.01 mg/kg", "assay_type": "functional, Canis lupus familiaris", "procedure,_shortened": "(§7)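 Anesthetized dogs given β-adrenoceptor blockade (nadolol, 1 mg/kg iv) before the test agent. Drug dissolved in saline or dilute HCl/NaOH and given iv as cumulative 1-min doses, 10–30 min apart. Forelimb vascular resistance recorded as percent change from control. Values are mean ± SEM (n = 4-5) or the mean of two determinations, with significance set at p < 0.05.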"}, "[12]": {"test_system": "Canis familiaris", "test": "(§8) Percent change in forelimb vascular resistance (FVR) after beta-blockade in anesthetized dogs 0.03 mg/kg", "assay_type": "functional, Canis lupus familiaris", "procedure,_shortened": "as §7"}, "[13]": {"test_system": "Canis familiaris", "test": "(§9) Percent change in forelimb vascular resistance (FVR) after beta-blockade in anesthetized dogs 0.11 mg/kg", "assay_type": "functional, Canis lupus familiaris", "procedure,_shortened": "as §7"}, "[14]": {"test_system": "Canis familiaris", "test": "Percent change in forelimb vascular resistance (FVR) after beta-blockade in anesthetized dogs 0.01 mg/kg", "assay_type": "functional, Canis lupus familiaris", "procedure,_shortened": "as §7"}, "[15]": {"test_system": "Canis familiaris", "test": "as §8", "assay_type": "functional, Canis lupus familiaris", "procedure,_shortened": "as §7", "remark": "listed apart in the source"}, "[16]": {"test_system": "Canis familiaris", "test": "as §9", "assay_type": "functional, Canis lupus familiaris", "procedure,_shortened": "as §7", "remark": "listed apart in the source"}, "[17]": {"test_system": "Canis familiaris", "test": "(§10) Percent change in myocardial contractility (LV dp/dt) before beta-blockade in anesthetized dogs at 0.01 mg/kg", "assay_type": "functional, Canis lupus familiaris, Myocardium", "procedure,_shortened": "as §1"}, "[18]": {"test_system": "Canis familiaris", "test": "Percent change in myocardial contractility (LV dp/dt) before beta-blockade in anesthetized dogs at 0.11 mg/kg", "assay_type": "functional, Canis lupus familiaris, Myocardium", "procedure,_shortened": "as §1"}, "[19]": {"test_system": "Canis familiaris", "test": "as §10", "assay_type": "functional, Canis lupus familiaris, Myocardium", "procedure,_shortened": "as §1", "remark": "listed apart in the source"}, "[20]": {"test_system": "Canis familiaris", "test": "(§11) Percent change in mean arterial blood pressure (MABP) before beta-blockade in anesthetized dogs at 0.01 mg/kg", "assay_type": "functional, Canis lupus familiaris", "procedure,_shortened": "as §1"}, "[21]": {"test_system": "Canis familiaris", "test": "(§12) Percent change in mean arterial blood pressure (MABP) before beta-blockade in anesthetized dogs at 0.03 mg/kg", "assay_type": "functional, Canis lupus familiaris", "procedure,_shortened": "as §1"}, "[22]": {"test_system": "Canis familiaris", "test": "(§13) Percent change in mean arterial blood pressure (MABP) before beta-blockade in anesthetized dogs at 0.11 mg/kg", "assay_type": "functional, Canis lupus familiaris", "procedure,_shortened": "as §1"}, "[23]": {"test_system": "Canis familiaris", "test": "as §11", "assay_type": "functional, Canis lupus familiaris", "procedure,_shortened": "as §1", "remark": "listed apart in the source"}, "[24]": {"test_system": "Canis familiaris", "test": "as §12", "assay_type": "functional, Canis lupus familiaris", "procedure,_shortened": "as §1", "remark": "listed apart in the source"}, "[25]": {"test_system": "Canis familiaris", "test": "as §13", "assay_type": "functional, Canis lupus familiaris", "procedure,_shortened": "as §1", "remark": "listed apart in the source"}, "[26]": {"test_system": "Canis familiaris", "test": "as §5", "assay_type": "functional, Canis lupus familiaris", "procedure,_shortened": "as §1", "remark": "listed apart in the source"}, "[27]": {"test_system": "Canis familiaris", "test": "as §6", "assay_type": "functional, Canis lupus familiaris", "procedure,_shortened": "as §1", "remark": "listed apart in the source"}, "[28]": {"test_system": "Canis familiaris", "test": "as §4", "assay_type": "functional, Canis lupus familiaris", "procedure,_shortened": "as §1", "remark": "listed apart in the source"}, "[29]": {"target": "Phosphodiesterase 3 (Homo sapiens, UniProt Q14432+Q13370)", "test": "Inhibition of cardiac PDE 3 (phosphodiesterase III)", "assay_type": "protein assay, Canis lupus familiaris"}, "[30]": {"test_system": "Canis familiaris", "test": "Percent change in myocardial contractility (LV dp/dt) before beta-blockade in anesthetized dogs at 0.03 mg/kg", "assay_type": "functional, Canis lupus familiaris, Myocardium", "procedure,_shortened": "as §1"}, "[31]": {"test_system": "Canis familiaris", "test": "Cardiovascular effects in anesthetized dogs", "assay_type": "functional", "details": "Canis lupus familiaris", "procedure,_shortened": "as §1"}, "[32]": {"test_system": "Canis familiaris", "test": "Effective dose in anesthetized dogs", "assay_type": "functional", "details": "Canis lupus familiaris", "procedure,_shortened": "as §1"}}, "note": "“And” between values parts separate entries of the source, which are not always exact repeats. Equal entries are not always repeated.", "data": [{"smiles": "O=C1CC2Cc3cc(-n4ccnc4)ccc3C2=NN1", "note": "(stereo not drawn)", "values": [{"measurement": "ED50", "setting": "[1]", "result": 0.023, "unit": "mg/kg"}, {"measurement": "Change in TPR", "setting": "[2]", "result": -12, "unit": "%"}, {"measurement": "Change in TPR", "setting": "[3]", "result": -23, "unit": "%"}, {"measurement": "Change in TPR", "setting": "[4]", "result": -39, "unit": "%"}, {"measurement": "Change in TPR", "setting": "[5]", "result": -8.5, "unit": "%"}, {"measurement": "Change in TPR", "setting": "[6]", "result": -22.5, "unit": "%"}, {"measurement": "Change in TPR", "setting": "[7]", "result": -33.5, "unit": "%"}, {"measurement": "Change in heart rate", "setting": "[8]", "result": 0, "unit": "%"}, {"measurement": "Change in heart rate", "setting": "[9]", "result": 2, "unit": "%"}, {"measurement": "Change in heart rate", "setting": "[10]", "result": 5, "unit": "%"}, {"measurement": "Change in FVR", "setting": "[11]", "result": -1.5, "unit": "%"}, {"measurement": "Change in FVR", "setting": "[12]", "result": -1.5, "unit": "%"}, {"measurement": "Change in FVR", "setting": "[13]", "result": -31, "unit": "%"}, {"measurement": "Change in FVR", "setting": "[14]", "result": -7.5, "unit": "%"}, {"measurement": "Change in FVR", "setting": "[15]", "result": -22.5, "unit": "%"}, {"measurement": "Change in FVR", "setting": "[16]", "result": -34.5, "unit": "%"}, {"measurement": "Change in LV dp/dt", "setting": "[17]", "result": 11, "unit": "%"}, {"measurement": "Change in LV dp/dt", "setting": "[18]", "result": "106% and 57%"}, {"measurement": "Change in LV dp/dt", "setting": "[19]", "result": 18, "unit": "%"}, {"measurement": "Change in MABP", "setting": "[20]", "result": 0, "unit": "%"}, {"measurement": "Change in MABP", "setting": "[21]", "result": -3, "unit": "%"}, {"measurement": "Change in MABP", "setting": "[22]", "result": -18, "unit": "%"}, {"measurement": "Change in MABP", "setting": "[23]", "result": -2, "unit": "%"}, {"measurement": "Change in MABP", "setting": "[24]", "result": -7, "unit": "%"}, {"measurement": "Change in MABP", "setting": "[25]", "result": -18, "unit": "%"}, {"measurement": "Change in heart rate", "setting": "[26]", "result": 4, "unit": "%"}, {"measurement": "Change in heart rate", "setting": "[27]", "result": 12, "unit": "%"}, {"measurement": "Change in heart rate", "setting": "[28]", "result": 3, "unit": "%"}, {"measurement": "IC50", "setting": "[29]", "result": 1800, "unit": "nM"}]}, {"smiles": "Oc1cc2c(nn1)-c1ccc(-n3ccnc3)cc1C2", "values": [{"measurement": "IC50", "setting": "[29]", "result": 1600, "unit": "nM"}]}, {"smiles": "CC1CC(O)=NN=C1c1ccc(-n2ccnc2)cc1", "note": "(stereo not drawn) [CI-930]", "values": [{"measurement": "ED50", "setting": "[1]", "result": 0.013, "unit": "mg/kg"}, {"measurement": "Change in heart rate", "setting": "[9]", "result": 7, "unit": "%"}, {"measurement": "Change in LV dp/dt", "setting": "[30]", "result": "76% and 47%"}, {"measurement": "Change in MABP", "setting": "[21]", "result": -5, "unit": "%"}, {"measurement": "Change in MABP", "setting": "[24]", "result": -7.5, "unit": "%"}, {"measurement": "Change in heart rate", "setting": "[26]", "result": 11, "unit": "%"}]}, {"smiles": "CCC(=O)Nc1ccc2c(c1)CC1CC(=O)NN=C21", "note": "(stereo not drawn)", "values": [{"measurement": "ED50", "setting": "[31]", "result": 0.0104, "unit": "mg/kg"}]}, {"smiles": "CN1N=C2c3ccc(-n4ccnc4)cc3CC2CC1=O", "note": "(stereo not drawn)", "values": [{"measurement": "ED50", "setting": "[32]", "result": 1, "unit": "mg/kg"}]}]}
